Assay results collected from several papers.
Protocols differ between the studies behind these lines.
Target: Casein kinase I isoform alpha (CSNK1A1, Homo sapiens, UniProt P48729)

Cc1nn(C)cc1-c1nc2c(N3CCN(Cc4ccc(Cl)cc4)CC3)c(Cl)cnc2[nH]1
remaining binding (binding; competition with immobilised ligand; 1 µM): 77%

N#CC1(c2ccccn2)CCN(Cc2cc(C(=O)O)c(=O)n3ccccc23)CC1
remaining binding (cell-free assay; competition with immobilised ligand; 1 µM): 100%

Cn1cc(-c2cc(F)cc(N3CCn4c(cc5c4CCCC5)C3=O)c2CO)cc(Nc2ccc(N3CCN(C4COC4)CC3)cn2)c1=O
inhibition (enzyme activity; inhibitor; 0.1 µM): 4%

Cn1cncc1[C@](O)(COc1ccc(C#N)cc1-c1ccc(OC(F)(F)F)cc1)c1ccc(C#N)cc1
remaining binding (cell-free assay; competition with immobilised ligand; 1 µM): 100%

Cn1cc(-c2cccc(N3CCc4c(sc5c4CC(C)(C)C5)C3=O)c2CO)cc(Nc2ccncn2)c1=O
inhibition (enzyme activity; inhibitor; 1 µM): 6%

COc1ncccc1-c1cnn2ccc(N3CCN(C(=O)OC(C)C)CC3)nc12
remaining binding (binding; competition with immobilised ligand; 1 µM): 100%

O=c1[nH]c2ccccc2n1C1CCN(Cc2ccc(-c3[nH]c4cc5ncnc5cc4nc3-c3ccccc3)cc2)CC1
remaining signal (cell-free assay; 0.5 µM): 96%

Nc1ncc(-c2nc(N3CCOCC3)nc(N3CCOCC3)n2)c(C(F)F)n1
remaining binding (binding; competition with immobilised ligand; 10 µM): 72%
